Active and inactive are the calls of the source. No cut-off for these calls is given here.
Assays:
[1] = Growth inhibition of VHL-null human RCC4 cells after 4 days by XTT assay; type: functional; details: RCC4, 96 h
How it was run: (§1)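 XTT read-out: 5000 cells/well plated, vehicle or drug added next day, 4-day exposure. Then phenol red-free medium with 0.3 mg/mL XTT, 20% FCS and 2.65 μg/mL N-methyldibenzopyrazine methyl sulfate, 1-2 h at 37 °C, absorbance at 450 nm. GI50 by linear interpolation; single determinations in triplicate. Ratio is the intraexperiment RCC4-VHL GI50 / RCC4 GI50.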

[2] = Ratio of IC50 for human RCC4-VHL cells to IC50 for VHL-null human RCC4 cells; type: functional; how it was run: as §1
RCC4 = experiment: Induction of autophagy in VHL-null human RCC4 cells assessed as intracytoplasmic vacuoles at 5 uM after 24 h

Row | Structure (SMILES) | GI50 [1] [µM] | RatioGI50 [2] | Activity (RCC4)
1 | Cc1cccc(Nc2nc(-c3ccncc3)c(C)s2)c1 | 10 | >4 | 
2 | Cc1sc(Nc2ccc3c(c2)CCC3)nc1-c1ccncc1 | 12 | 1.5 | 
3 | CCN(CC)Cc1sc(Nc2cccc(C)c2)nc1-c1ccncc1 | 13 | 1.4 | 
4 | Fc1cccc(F)c1Nc1nc(-c2ccncc2)cs1 | > 40 |  | 
5 | Cc1cc(Nc2nc(-c3ccncc3)cs2)ccc1O | 70 | 2.3 | 
6 | Cc1ccc(Nc2nc(-c3ccncc3)c(CO)s2)cc1 | 14 | 1.2 | 
7 | Clc1cccc(Nc2nc(-c3ccncc3)cs2)c1 | 3 | 5 | 
8 | Cc1cccc(Nc2nc(-c3ccncc3)cs2)c1 | 2.1 | 19 | 
9 | Cc1cccc(Nc2nc(-c3ccncc3)c(CO)s2)c1 | 7 | 2.4 | 
10 | C#Cc1cc(-c2csc(Nc3cccc(C)c3)n2)ccn1 | 17.8 | >2.2 | 
11 | CC(C)c1cccc(Nc2nc(-c3ccncc3)cs2)c1 | 17 | 1.4 | 
12 | CN(C)CCc1ccc(Nc2nc(-c3ccncc3)cs2)cc1 | 50 | 1.2 | 
13 | Cc1cccc(C)c1Nc1nc(-c2ccncc2)cs1 | > 40 |  | 
14 | Oc1ccc(Nc2nc(-c3ccncc3)cs2)cc1 | 5.3 | 8 | 
15 | Cc1cccc(Nc2nc(-c3cc(Cl)nc(Cl)c3)cs2)c1 | 15 | 2.3 | 
16 | Cc1cccc(C(=O)Nc2nc(-c3ccncc3)cs2)c1 | > 40 |  | 
17 | Cc1cccc(Nc2nc(-c3ccncc3F)cs2)c1 | 2 | >20 | 
18 | Cc1cccc(Nc2nc(-c3ccnc(C)c3)cs2)c1 | > 40 |  | 
19 | Cc1cccc(Nc2nc(-c3ccnc(C#CCO)c3)cs2)c1 | 9.3 | 1.6 | 
20 | Cc1ccc(Nc2nc(-c3ccncc3)cs2)cc1C | 6.5 | 6.4 | 
21 | Cc1cccc(Nc2nc(-c3ccnc(Cl)c3)cs2)c1 | 2.2 | 3.8 | 
22 | COc1cccc(Nc2nc(-c3ccncc3)cs2)c1 | 3 | 17 | 
23 | CCN(c1cccc(C)c1)c1nc(-c2ccncc2)cs1 | 40 | 0.6 | 
24 | Clc1ccc(Nc2nc(-c3ccncc3)cs2)cc1 | 38 | >2 | 
25 | Oc1cccc(Nc2nc(-c3ccncc3)cs2)c1 | 28.5 | >3 | 
26 | Cc1cccc(Nc2nc(-c3ccnc(CCCO)c3)cs2)c1 | 5.2 | >7.7 | 

Row | Structure (SMILES) | GI50 [1] [µM] | RatioGI50 [2] | Activity (RCC4)
27 | COc1cc(Nc2nc(-c3ccncc3)cs2)cc(OC)c1 | > 40 |  | 
28 | Cc1cccc(Nc2nc(-c3ccncc3Cl)cs2)c1 | 2.9 | >13.8 | Active
29 | Cc1cccc(Nc2nc(-c3ccnc(F)c3)cs2)c1 | 4.5 | >8.9 | 
30 | O=[N+]([O-])c1ccc(Nc2nc(-c3ccncc3)cs2)cc1 | > 40 |  | 
31 | Cc1cccc(Nc2nc(-c3ccncc3)c(CCCN3CCOCC3)s2)c1 | 5.8 | 1.6 | 
32 | Cc1ccc(Nc2nc(-c3ccncc3)cs2)cc1O | 12 | 4.6 | 
33 | Clc1ccc(Nc2nc(-c3ccncc3)cs2)cc1Cl | 13.5 | >3 | 
34 | c1ccc(Nc2nc(-c3cccnc3)cs2)cc1 | > 40 |  | 
35 | Cc1cccc(Nc2nc(-c3ccncc3C#CCO)cs2)c1 | 0.24 | 11.9 | Active
36 | Fc1cccc(Nc2nc(-c3ccncc3)cs2)c1 | > 40 |  | 
37 | C#Cc1cnccc1-c1csc(Nc2cccc(C)c2)n1 | 1.35 | 4.4 | 
38 | FC(F)(F)c1ccccc1Nc1nc(-c2ccncc2)cs1 | > 40 |  | 
39 | CC(C)(C)c1cccc(Nc2nc(-c3ccncc3)cs2)c1 | > 40 |  | 
40 | Cc1cccc(Nc2nc(-c3cc[n+]([O-])cc3)cs2)c1 | > 40 |  | 
41 | Cc1cccc(Nc2nc(-c3ccncc3N)cs2)c1 | > 40 |  | 
42 | COc1cc(-c2csc(Nc3cccc(C)c3)n2)ccn1 | 28.7 | 1.2 | 
43 | Oc1ccccc1Nc1nc(-c2ccncc2)cs1 | 12.8 | >3.1 | 
44 | Cc1cccc(Nc2nc(Cc3cccnc3)cs2)c1 | > 40 |  | 
45 | Cc1cccc(Nc2nc(-c3ccncc3)c(C(=O)N(C)C)s2)c1 | 16 | >2.5 | 
46 | FC(F)(F)c1cccc(Nc2nc(-c3ccncc3)cs2)c1 | > 40 |  | 
47 | OCc1sc(Nc2ccc3c(c2)CCC3)nc1-c1ccncc1 | 6.8 | 1.4 | 
48 | Cc1cccc(Nc2nc(-c3cccnc3)cs2)c1 | > 40 |  | 
49 | Cc1cc(C)cc(Nc2nc(-c3ccncc3)cs2)c1 | 4.5 | >9 | 
50 | CN(C)CCOc1ccc(Nc2nc(-c3ccncc3)cs2)cc1 | 60 | 1.3 | 
51 | CC(=O)Nc1cnccc1-c1csc(Nc2cccc(C)c2)n1 | 33.3 | 1 | 
52 | Brc1cccc(Nc2nc(-c3ccncc3)cs2)c1 | 12.4 | >3.2 | 

Row | Structure (SMILES) | GI50 [1] [µM] | RatioGI50 [2] | Activity (RCC4)
53 | Cc1cccc(Nc2nc(-c3ccncc3)c(C=O)s2)c1 | 15 |  | 
54 | Cc1cccc(Nc2nc(-c3ccccn3)cs2)c1 | 37 | 0.9 | 
55 | Cc1cccc(N(CCO)c2nc(-c3ccncc3)cs2)c1 | > 40 |  | 
56 | Cc1cccc(Nc2nc(-c3ccncc3)c(C(N)=O)s2)c1 | 19.2 | >2 | 
57 | O=[N+]([O-])c1cccc(Nc2nc(-c3ccncc3)cs2)c1 | > 40 |  | 
58 | COC(=O)/C=C/c1sc(Nc2cccc(C)c2)nc1-c1ccncc1 | 2.5 | 2.8 | 
59 | O=[N+]([O-])c1ccccc1Nc1nc(-c2ccncc2)cs1 | > 40 |  | 
60 | Cc1ccccc1Nc1nc(-c2ccncc2)cs1 | > 40 |  | 
61 | Cc1cccc(Nc2nc(-c3ccncc3)c(CN(C)C)s2)c1 | 16 | 2.3 | 
62 | c1ccc(Nc2nc(-c3ccncc3)cs2)cc1 | 7 | >10 | 
63 | COc1ccc(C(=O)Nc2nc(-c3ccncc3)cs2)cc1 | > 40 |  | 
64 | COC(=O)CCc1sc(Nc2cccc(C)c2)nc1-c1ccncc1 | > 40 |  | 
65 | O=C(Nc1nc(-c2ccncc2)cs1)c1ccccc1 | > 40 |  | 
66 | Cc1ccc(C(=O)Nc2nc(-c3ccncc3)cs2)cc1 | > 40 |  | 
67 | COc1ccc(Nc2nc(-c3ccncc3)cs2)cc1OC | 24 | 1.9 | 
68 | Cc1cccc(Nc2nc(-c3ccncc3Br)cs2)c1 | 3.9 | >10 | 
69 | Fc1ccc(Nc2nc(-c3ccncc3)cs2)cc1 | 6 | >7 | 
70 | CCOC(=O)c1sc(Nc2cccc(C)c2)nc1-c1ccncc1 | > 40 |  | 
71 | Cc1cccc(Nc2nc(-c3ccncc3)c(CN3CCCCC3)s2)c1 | 13 | 1.9 | 
72 | CCc1cccc(Nc2nc(-c3ccncc3)cs2)c1 | 2.5 | 9.6 | 
73 | Cc1cccc(Nc2nc(-c3ccncc3)c(C(=O)NCCN(C)C)s2)c1 | > 40 |  | 
74 | Cc1cccc(N(C)c2nc(-c3ccncc3)cs2)c1 | 28 | 0.6 | 
75 | COc1ccc(Nc2nc(-c3ccncc3)cs2)cc1 | 14 | 3.6 | 
76 | CCOC(=O)c1sc(Nc2ccc3c(c2)CCC3)nc1-c1ccncc1 | > 40 |  | 
77 | Oc1ccc(Nc2nc(-c3ccccn3)cs2)cc1 | 36 | 0.7 | 
78 | Cc1cccc(Nc2nc(Cc3ccncc3)cs2)c1 | 20.3 | 24.4 | 

Row | Structure (SMILES) | GI50 [1] [µM] | RatioGI50 [2] | Activity (RCC4)
79 | COc1cc(Nc2nc(-c3ccncc3)cs2)cc(OC)c1OC | > 40 |  | 
80 | CCc1cnccc1-c1csc(Nc2cccc(C)c2)n1 | 6.2 | 2.8 | 
81 | COc1ccccc1Nc1nc(-c2ccncc2)cs1 | 33.4 | >1.2 | 
82 | Cc1cccc(Nc2nc(-c3ccncc3C)cs2)c1 | 5.2 | >7.7 | 
83 | CC(=O)c1ccc(-c2cnccc2-c2csc(Nc3cccc(C)c3)n2)cc1 | 3.9 | 9 | 
84 | Cc1cccc(CNc2nc(-c3ccncc3)cs2)c1 | > 40 |  | 
85 | FC(F)(F)c1ccc(Nc2nc(-c3ccncc3)cs2)cc1 | > 40 |  | 
86 | Oc1ccc(Nc2nc(-c3cccnc3)cs2)cc1 | > 40 |  | 
87 | Cc1cccc(Nc2nc(-c3ccnc(Br)c3)cs2)c1 | 2 | 4.3 | 
88 | Cc1cccc(Nc2nc(-c3ccncc3)c(C(=O)NCCCN3CCOCC3)s2)c1 | > 40 |  | 
89 | Cc1cccc(Nc2nc(-c3ccncc3[N+](=O)[O-])cs2)c1 | 8.2 | 4.1 | 
90 | OCCc1ccc(Nc2nc(-c3ccncc3)cs2)cc1 | 5 | 16 | 
91 | Cc1cccc(Nc2nc(-c3ccncc3)c(CCCO)s2)c1 | 3.6 | 3.7 | 
92 | c1cc(-c2csc(Nc3ccc4c(c3)OCO4)n2)ccn1 | > 40 |  | 
93 | Clc1ccccc1Nc1nc(-c2ccncc2)cs1 | 27.6 | >1.4 | 
94 | Cc1cccc(Nc2nc(-c3ccncc3CCCO)cs2)c1 | 6.8 | >5.9 | 
95 | Cc1ccc(Nc2nc(-c3ccncc3)cs2)cc1 | 2.5 | 20 | 
96 | CCc1cc(-c2csc(Nc3cccc(C)c3)n2)ccn1 | 6.4 | >6.3 | 
97 | N#Cc1ccc(Nc2nc(-c3ccncc3)cs2)cc1 | > 40 |  | 
98 | Cc1cccc(Nc2nc(-c3ccncc3)c(CN3CCOCC3)s2)c1 | 2.5 | 4.8 | 
99 | Fc1ccccc1Nc1nc(-c2ccncc2)cs1 | 14.3 | >2.8 | 
100 | OCc1sc(Nc2ccccc2)nc1-c1ccncc1 | 30 | >1.3 | 
101 | N#Cc1cccc(Nc2nc(-c3ccncc3)cs2)c1 | > 40 |  | 
102 | c1ccc(Nc2nc(-c3ccccn3)cs2)cc1 | 35.1 | 0.9 | 
